The text below walks through data of paper PMC3016465 (Proteins, 2011).

Entries after “also recorded” stand apart in the source; their conditions may differ. Bounds are passed on as bounds.

One data set deals with N2a cells. Description: MTT cytotoxicity assay. The settings on record: oligomeric peptide, one day after addition. The format is cell-based. A general note: Tetrazolium assays rely on reduction of a dye to a coloured formazan, in cell work by metabolically active cells.
Data set [1] is described as follows: Atomic force microscopy of oligomers. Type of data set: physicochemical.
The subject of a further data set is Aβ^(26TOAC). Description: EPR of Aβ^. Type of data set: binding. The note with it: apoE 30 μM; 40 μM Aβ (1 part Aβ^(26TOAC) to 3 parts native Aβ(1-40)), scanned immediately after introduction into aqueous buffer.
The test system of a further data set is Aβ. The note with it: cited from earlier work.
The subject of a further data set is AβO. Description: EPR of position 264 spin-labeled apoE with HDL or VLDL, with or without AβO. Type of data set: binding. The settings on record: for EPR response to AβO in presence of HDL / VLDL: apoE 30 μM, HDL or VLDL 850 mg/dL, oligomeric Aβ(1-40) 100 μM, one hour at 37 °C; for EPR response to HDL / VLDL without AβO: apoE spin-labeled at 264, HDL or VLDL, Supplemental Figure S2. In outline: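 Human apoE isoforms (Cys at 264) expressed in E. coli BL21(DE3)AI, purified from inclusion bodies in 8 M urea, labeled with MTS-SL and refolded into PBS pH 7.4. HDL or VLDL came from postprandial human plasma by ultracentrifugation. […] Samples were incubated, then run as X-band EPR (loop-gap resonator, sealed quartz capillary), with vehicle controls.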

The next data set deals with VLDL and HDL. The note with it: ref [10]; cited from earlier work.
Data set [2] is described as follows: Circular dichroism of spin-labeled apoE. The settings on record: spin-labeled W264C apoE4 vs wt apoE4; Supplementary Material. Type of data set: physicochemical. On the technique in general: Circular dichroism is the unequal absorption of left and right circularly polarised light.
For the next data set, the system named is Aβ fibrils. The note with it: in vitro; ref [19]; cited from earlier work.
The subject of data set [3] is neuronal death / neurite outgrowth. The note with it: independent of Aβ; ref [15]; cited from earlier work.

On to “Aβ(1-40): native Aβ(1-40) peptide (Bachem Cat # 1194.0001)”, for which, in the data set with N2a cells, the cell death is 60-75%.
AβO: soluble Aβ oligomer: the “time to formation of fibrillar aggregates after spotting” value in data set [1] (AFM, AβO 50 μM, on mica surface) was ≤ 1 min. The “average volume of initial AβO species” value in data set [1] (AFM, set of 11, assuming simple spherical particle) is 203 ± 26 nm^3. Also, the “upper limit of oligomer size” value in data set [1] (efficient packing of the peptide in the particle is unlikely) is recorded as ≤ 30 -mer. Also, the “protein mass of AβO particle” value in [1] (estimated from AFM volume, if packed similar to a globular protein) was ~ 160 kD.
“E3-like protein: apoE3-like protein: R112->S mutation in the apoE4-W264C template”: in the data set with Aβ^(26TOAC), the “effect of apoE on the Aβ^(26TOAC) EPR spectrum” value was “Only the E3-like protein induces a broadening of the Aβ^(26TOAC) spectra”. In the data set with Aβ (E3-like mutant (Cys112→Ser) relative to apoE4, ref [29]), the “propensity to form SDS-resistant complex with Aβ” value was “higher (relative to apoE4) propensity to form an SDS-resistant complex with Aβ”. For the same substance, in the data set on AβO, the “EPR response to AβO in presence of HDL / VLDL” value is listed as “the influence of AβO on the E3-like protein is clearly greater in the presence of HDL”; the “EPR response to HDL / VLDL without AβO” value was “becomes more ordered; where the spectra of spin-labeled 264 are similarly broadened by HDL and VLDL”.
On to “apoE4: h_apoE4 protein containing the W264->Cys (apoE4-W264C) substitution”, for which the “effect of apoE on the Aβ^(26TOAC) EPR spectrum” value with Aβ^(26TOAC) is listed as “produces a spectrum that is identical to TOAC-labeled sample added to PBS alone; also recorded: had no significant effect on the Aβ^(26TOAC) spectrum”. In addition, the “lipoprotein preference” value in the data set on VLDL and HDL is recorded as “preference of E4 to bind VLDL over HDL”. Besides, the “association with Aβ, SDS-resistant apoE-Aβ on gels” value in the data set with Aβ (in vitro, ref [13]) is on record as “higher apoE4 association in vitro”. In addition, the “affinity of lipid-free apoE4 for Aβ vs apoE3” value with Aβ (lipid-free apoE, ref [14],[19]) is “binds Aβ with a higher affinity than apoE3 and promotes fibrillization of Aβ”. Also, the “CD analysis of spin-labeled protein” value in data set [2] was “indistinguishable from wt apoE4”. Moreover, in the data set with Aβ fibrils, the “stimulation of Aβ fibril assembly” value is “in vitro assembly of Aβ fibrils is stimulated by apoE, and more so by the E4 isoform”. Further, the “neuronal death” value in data set [3] was “induces neuronal death and forms large fibril-like assemblies”. Also, in the data set with AβO, the “EPR response to AβO in presence of HDL / VLDL” value was “slightly stronger binding effect of apoE4 to AβO in the presence of VLDL than HDL”; the “EPR response to HDL / VLDL without AβO” value is “shows little change with HDL, and a slight increase in amplitude with VLDL”.
